This note sets out measurements from ChEMBL document CHEMBL4265939, “Discovery of phenylalanine derivatives as potent HIV-1 capsid inhibitors from click chemistry-based compound library” (Eur J Med Chem, 2018).

pEC50, pIC50, pKd: −log10 of the molar value. Some results are limits rather than exact numbers.

Data set [1] has as its system MT4. Briefly: Cytotoxicity against human MT4 cells assessed as reduction in cell viability after 24 hrs by CytoTox-Glo cytotoxicity assay. In kind it is cell-based. The note with it: mt4, 24 h. In a few lines: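 Uninfected MT-4 cells were cultured for 1 day with various compound concentrations, in parallel with the antiviral assays. Percent viable cells was read by the CytoTox-Glo kit following the manufacturer's protocol. […] Each value was run in at least triplicate and averaged from at least four independent experiments.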

For data set [2], the system named is Human immunodeficiency virus 1. Briefly: Antiviral activity against Human immunodeficiency virus 1 NL4-3 infected in human MT4 cells assessed as protection against virus-induced cytopathic effect after 2 days by bright-glo luciferase reporter gene assay. The settings on record: for EC50: mt4; for pEC50: Human immunodeficiency virus 1, NL4-3, MT4, 48 h, read-out: EC50. In kind it is functional, organism-based. Summed up:
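MT-4 cells are infected with 200 TCID50 of HIV-1 NL4-3 over a range of compound concentrations, allowing multiple rounds of infection. After two days the medium is removed and Bright-Glo luminescence is read. […] At least triplicate; mean ± SD of at least two parallel tests.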
Background: Protection from cytopathic effect is a common read-out in antiviral testing.

Data set [3] is described as follows: Therapeutic index, ratio of CC50 for human U87 cells to IC50 for ENV pseudotyped HIV1 B41 infected in human U87 cells expressing CD4/CCR5. The settings on record: read-out: Ratio CC50/IC50. The data set is classed as toxicity, cell-based.
Data set [4] has as its target T1, Structural capsid protein (Human immunodeficiency virus 1, UniProt Q76129). The data set is described as follows: Binding affinity to HIV1 NL4-3 hexameric capsid protein by surface plasmon resonance. In a few lines:
(§1)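 SPR at 25°C. HIV-1 NL4-3 CA constructs are amine-coupled at 100 µg/ml in 10 mM sodium acetate, pH 5.0, onto an EDC/sulfo-NHS-activated GLH chip, then ethanolamine-capped. Compound serial dilutions in PBS, 3% DMSO, 0.005% polysorbate 20, pH 7.4 are injected at 100 µl/min with 1 min association and up to 5 min dissociation. Reference-subtracted; KD by equilibrium analysis, at least three experiments.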
On the technique in general: Surface plasmon resonance follows binding to a sensor surface in real time, without labels.

The test system of data set [5] is Human immunodeficiency virus 1. Briefly: Antiviral activity against ENV pseudotyped HIV1 B41 infected in human U87 cells expressing CD4/CCR5 pretreated with virus for 72 hrs followed by infection of cells measured after 48 hrs by luciferase reporter gene assay. The data set is classed as functional, organism-based. The note with it: Human immunodeficiency virus 1, B41, U-87 MG. Summed up: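 Late-stage assay. B41 Env-pseudotyped luciferase viruses are produced in 293T cells with compound (100 μM to 0.01 μM, equal DMSO) or DMSO vehicle for 72 h at 37°C. Supernatants are clarified, filtered, freeze-thawed once, diluted ten-fold and used to infect U87.CD4.CCR5 cells for 48 h at 37°C. Lysate luciferase is normalized to virus made in vehicle-treated cells.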
In general terms: A reporter such as luciferase makes a cellular process visible.

Data set [6] has as its system U-87 MG. The data set is described as follows: Cytotoxicity against human U87 cells expressing CD4/CCR5. In kind it is cell-based. The note with it: u-87mg atcc.
Data set [7] deals with Human immunodeficiency virus 1. Briefly: Antiviral activity against ENV pseudotyped HIV1 B41 infected in human U87 cells expressing CD4/CCR5 measured after 48 hrs by luciferase reporter gene assay. The note with it: Human immunodeficiency virus 1, B41, U-87 MG. The data set is classed as functional, organism-based. Summed up:
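Early-stage single-round assay. U87.CD4.CCR5 target cells, 1.2×10^4 cells/well, are seeded and left 24 h at 37°C. Single-round HIV-1 B41 Env-pseudotyped firefly luciferase virus, produced in HEK293T without compound, is mixed with compound or DMSO vehicle and added to the cells. After 48 h at 37°C the cells are lysed, freeze-thawed and read for luciferase. IC50 from 3 parallel tests.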

The target in data set [8] is T1, Structural capsid protein. Briefly: Binding affinity to HIV1 NL4-3 monomeric capsid protein by surface plasmon resonance. Summed up: as §1
Data set [9] can be described thus: Selectivity index, ratio of CC50 for human MT4 cells to EC50 for Human immunodeficiency virus 1 NL4-3 infected in human MT4 cells. The data set is classed as toxicity, cell-based. The settings on record: read-out: Ratio CC50/EC50. In a few lines:
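SI is CC50/EC50, both measured in MT-4 cells. For EC50, 200 TCID50 of NL4-3 infected MT-4 cells over multiple rounds in the presence of various compound concentrations. […] CC50 came from a 1-day CytoTox-Glo viability assay on uninfected cells.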

The target of data set [10] is T1, Structural capsid protein. The data set is described as follows: Binding affinity to HIV1 NL4-3 N-terminal domain capsid protein by surface plasmon resonance. Summed up: as §1
Data set [11] concerns Human immunodeficiency virus 1. Briefly: Antiviral activity against Human immunodeficiency virus 1 NL4-3 infected in human MT2 cells measured 4 to 5 days post infection by luciferase reporter gene assay. The note with it: Human immunodeficiency virus 1, NL4-3, MT2. In kind it is functional, organism-based.
Data set [12] can be described thus: Cytotoxicity against human MT2 cells after 4 days by XTT assay. The data set is classed as cell-based.
For data set [13], the system named is Human immunodeficiency virus 1. The data set is described as follows: Antiviral activity against Human immunodeficiency virus 1 3B infected in human MT4 cells assessed as inhibition of virus-induced cytopathic effect at 2 uM after 5 days by CellTiter-Glo assay relative to control. The settings on record: MT4, 120 h. In kind it is functional.

T1 sequence (Q76129 whole entry): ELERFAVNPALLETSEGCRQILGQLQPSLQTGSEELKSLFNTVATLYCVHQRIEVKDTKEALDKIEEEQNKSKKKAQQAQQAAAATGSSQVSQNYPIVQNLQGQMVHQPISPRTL

Consider `COc1ccc(N(C)C(=O)[C@H](Cc2ccccc2)NC(=O)c2cn(Cc3cccc(Cl)c3)nn2)cc1`, for which the CC50 – broadly, the concentration at which the toxic effect on the cells reaches its halfway point – in data set [1] was “Not Active”. In addition, in data set [2], the EC50 result is given as “Not Active”.

Regarding `COc1ccc(N(C)C(=O)[C@H](Cc2ccccc2)NC(=O)c2cn(Cc3ccc4ccccc4c3)nn2)cc1`, the selectivity ratio in data set [3] was 2.8; in [9] it was greater than 13.3. Further, the pKd (usually the negative decadic logarithm of the Kd, by convention in mol/L) in data set [4] is 4.96; in data set [8] it was 4.85; in data set [10], 4.49. In addition, the pIC50 (usually −log10 of the IC50, conventionally taken in molar units) was 4.51 in [5] and 5.15 in data set [7]. Also, the CC50 in data set [6] was 54.8 µM; in [1] (read-out: CC50), greater than 57.7 µM. Further, the pEC50 (usually −log10 of the EC50, conventionally taken in molar units) in data set [2] is 5.36.

Regarding `COc1ccc(N(C)C(=O)[C@H](Cc2ccccc2)NC(=O)c2cn(Cc3cccc4ccccc34)nn2)cc1`, the cytotoxic concentration (CC50) in data set [1] (read-out: CC50) is greater than 19.2 µM. In addition, in data set [2], the pEC50 is less than 4.72.

Turning to `COc1ccc(N(C)C(=O)[C@H](Cc2ccccc2)NC(=O)c2cn(Cc3ccccc3C#N)nn2)cc1`, in data set [1] (read-out: CC50), the CC50 was greater than 21.5 µM. The pEC50 in [2] was less than 4.67.

As for `COc1ccc(N(C)C(=O)[C@H](Cc2ccccc2)NC(=O)c2cn(Cc3ccc([N+](=O)[O-])cc3)nn2)cc1`, the CC50 in [1] (read-out: CC50) is greater than 19.4 µM. In data set [2], the pEC50 was less than 4.71.

In the case of `COc1ccc(N(C)C(=O)[C@H](Cc2ccccc2)NC(=O)c2cn(Cc3cccc(C#N)c3)nn2)cc1`, the CC50 in data set [1] (read-out: CC50) was greater than 21.5 µM. Further, in data set [9], the selectivity ratio is greater than 2.36. For the same molecule, the negative logarithm of the EC50 (pEC50) in data set [2] was 5.04.

For `COc1ccc(N(C)C(=O)[C@H](Cc2ccccc2)NC(=O)c2cn(C[S+]([O-])c3ccccc3)nn2)cc1` (some centres not stated), the results for the pKd in [4], in [8] and in data set [10] were 4.03, 4.90 and 4.55, respectively. Besides, the CC50 in [1] (read-out: CC50) is greater than 19.3 µM. Besides, in data set [9], the selectivity ratio is greater than 2.91. The pEC50 in [2] is 5.18.

Consider `COc1ccc(N(C)C(=O)[C@H](Cc2ccccc2)NC(=O)c2cn(Cc3ccccc3C)nn2)cc1`, for which the CC50 in [1] (read-out: CC50) was greater than 20.7 µM. The selectivity ratio in [9] is greater than 2.58. Further, the pEC50 in data set [2] was 5.10.

In the case of `COc1ccc(N(C)C(=O)[C@H](Cc2ccccc2)NC(=O)c2cn(C3CC(n4cc(C)c(=O)[nH]c4=O)OC3CO)nn2)cc1` (some centres not stated), the CC50 in data set [1] (read-out: CC50) is greater than 16.6 µM. In [9], the selectivity ratio is greater than 1.59. Moreover, in data set [2], the pEC50 is 4.98.

Take `COc1ccc(N(C)C(=O)[C@H](Cc2ccccc2)NC(=O)c2cn(Cc3ccccc3[N+](=O)[O-])nn2)cc1`: the CC50 in data set [1] (read-out: CC50) is greater than 19.4 µM. In addition, the selectivity ratio in [9] was greater than 1.91. Besides, the pEC50 in [2] was 4.99.

Consider `COc1ccc(N(C)C(=O)[C@H](Cc2ccccc2)NC(=O)c2cn(CSc3ccccc3)nn2)cc1`, for which, in [1], the CC50 result is given as “Not Active”. In [2], the EC50 result is recorded as “Not Active”.

For the molecule `COc1ccc(N(C)C(=O)[C@H](Cc2ccccc2)NC(=O)c2cn(Cc3ccccc3Cl)nn2)cc1`, the CC50 in data set [1] (read-out: CC50) was greater than 19.8 µM. In addition, in data set [2], the pEC50 was less than 4.70.

Take `COC(=O)c1cccc(-n2cc(C(=O)N[C@@H](Cc3ccccc3)C(=O)N(C)c3ccc(OC)cc3)nn2)c1`: in [1] (read-out: CC50), the CC50 was greater than 19.5 µM. Besides, the selectivity ratio in [9] was greater than 2.82. For the same molecule, in data set [2], the pEC50 is 5.16.

For the molecule `COc1ccc(N(C)C(=O)[C@H](Cc2ccccc2)NC(=O)c2cn(Cc3ccc(Cl)cc3)nn2)cc1`, in data set [1] (read-out: CC50), the CC50 is greater than 19.8 µM. In addition, in [2], the pEC50 was less than 4.70.

The molecule `COc1ccc(N(C)C(=O)[C@H](Cc2ccccc2)NC(=O)NS(=O)(=O)N2CCCc3ccccc32)cc1` showed a negative logarithm of the EC50 (pEC50) in data set [11] of 6.96. In data set [12], this molecule had a CC50 at 96 h of 33.3 µM.

On to `COc1ccc(N(C)C(=O)[C@H](Cc2ccccc2)NC(=O)c2cn(Cc3ccc(C)cc3)nn2)cc1`, for which, in data set [1], the CC50 entry is on record as “Not Active”. Moreover, in data set [2], the EC50 entry is recorded as “Not Active”.

As for `Cc1[nH]c2ccccc2c1CC(=O)N[C@@H](Cc1ccccc1)C(=O)N(C)c1ccccc1`, the results for the pIC50 in [5] and in data set [7] were 5.08 and 7.00, respectively. The CC50 in data set [6] was 73 µM; in data set [1] (read-out: CC50) it was greater than 70.5 µM. In data set [2], the pEC50 is 5.23.

Turning to `COc1ccc(N(C)C(=O)[C@H](Cc2ccccc2)NC(=O)Cn2nc(C(F)(F)F)c3c2CCCC3)cc1`, in data set [13], the inhibition (commonly how much of the control response was suppressed) at 2 µM is 100%.

Take `COc1ccc(N(C)C(=O)[C@H](Cc2ccccc2)NC(=O)c2cn(-c3ccc4c(c3)OCO4)nn2)cc1`: in data set [1] (read-out: CC50), the CC50 was greater than 20 µM. For the same molecule, the selectivity ratio in [9] was greater than 1.34. Also, in data set [2], the pEC50 is 4.83.

Take `COc1ccc(N(C)C(=O)[C@H](Cc2ccccc2)NC(=O)c2cn(Cc3cccc([N+](=O)[O-])c3)nn2)cc1`: in data set [1], the CC50 entry is “Not Active”. In addition, the EC50 entry in data set [2] is recorded as “Not Active”.

`COc1ccc(N(C)C(=O)[C@H](Cc2ccccc2)NC(=O)c2cn(CS(=O)(=O)c3ccccc3)nn2)cc1`: the CC50 in data set [1] (read-out: CC50) is greater than 18.7 µM. Besides, the EC50 entry in data set [2] is on record as “Not Active”.

With `COc1ccc(N(C)C(=O)[C@H](Cc2ccccc2)NC(=O)c2cn(Cc3cccc(C)c3)nn2)cc1`, the CC50 entry in data set [1] was “Not Active”. In addition, in data set [2], the EC50 result was “Not Active”.

As for `COc1ccc(N(C)C(=O)[C@H](Cc2ccccc2)NC(=O)c2cn(Cc3ccc(C#N)cc3)nn2)cc1`, the CC50 in [1] (read-out: CC50) was greater than 21.5 µM. In addition, the selectivity ratio in data set [9] was greater than 2.4. Also, the pEC50 in data set [2] was 5.05.
